TRPC6 act: activates the mouse TRPC6 cation channel; Q61143; B-score at 10 µM; 0.13% of 310,000 active; HEK293-TRPC6 membrane potential dye fluorescence; hits give high values;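 active means B-score of the integrated fluorescence ratio above library mean plus 3 SD, and starting fluorescence ratio within library mean plus 5 SD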;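 further: higher score means more depolarization so channel activation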
Platelet DG rel: modulates dense granule release in human platelets; human platelet-rich plasma, SFLLRN dense granule ATP release, luminescence; inhibition, %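 (compounds screened at 7.5 µM in platelet-rich plasma)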; 0.22% of 300,000 active; AID 1663;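 active means mean replicate score, as percent of positive control, at or above 50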
TRPC4 block: blocks the mouse TRPC4 cation channel; HEK293 TRPC4beta/mu-opioid, DAMGO-evoked Fluo4 calcium flux; hits give low values; B-score at 10 µM; 0.39% of 300,000 active; AID 2247;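 active means B-score over 3 SD under the library average, no early fluorescence shift, positive overall ratio signal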
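Assay system: TRPC4beta/mu-opioid receptor HEK293 cell line; compound dosing: single concentration per test compound; detection: Fluo4 Ca2+ flux fluorescence; evaluation: per-well B score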
TRPC4 agonist: opens the mouse TRPC4 cation channel | Q9QUQ5 | HEK293 TRPC4beta/mu-opioid, Fluo4 calcium fluorescence; hits give high values | B-score at 10 µM | 0.49% of 310,000 active | AID 2237;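 active means B-score above 5 SD of library B-scores, and initial fluorescence ratio not above library mean plus 5 SD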;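 further: positive B-score marks a calcium rise read as TRPC4 activation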
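Assay system: HEK293 cells stably co-expressing mouse TRPC4beta and mu-opioid receptor / Timing: Fluo4 dye loading 45 min at room temperature, 110 s recording / Signal: Fluo4 calcium-sensitive dye fluorescence, kinetic, 1 Hz baseline / Read-out: integrated baseline-normalised fluorescence ratio, converted to per-well B score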
TRPC6 inhibitor: blocks the mouse TRPC6 cation channel; AID 2553; 1.1% of 310,000 active; B-score at 10 µM; Q61143; HEK293-TRPC6, membrane potential dye, ACh-evoked depolarization; hits give low values;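 active means B-score under library mean minus 3 SD, initial fluorescence not abnormally high, positive integrated signal ratio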;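 further: B-score derived from integrated fluorescence ratio over the kinetic read; more negative B-score means stronger inhibition of depolarization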
TRPC4 PAM: allosteric potentiators of mouse TRPC4 channel; Q9QUQ5; HEK293 TRPC4beta/mu-opioid, DAMGO EC20, Fluo-4 Ca2+ flux; hits give high values; B-score at 10 µM; 0.42% of 310,000 active;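 active means B-score of calcium response area above 5 SD of library B-scores, with initial fluorescence ratio within 5 SD of library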;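 further: B-score of integrated fluorescence ratio over time as area under calcium response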
TRPC4 spec 2: second check of whether TRPC6 inhibitors also affect mouse TRPC4 | inhibition, % at 10 µM | shares compounds with TRPC6 inhibitor | 42% of 920 active | HEK293 TRPC4/MOR, membrane potential dye fluorescence; channel activated by saturating DAMGO dose | AID 2776;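 active means compounds whose fluorescence signal differed from control wells by over 3 SD, either direction, in both duplicate plates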
TRPC4 spec: tests whether TRPC6 inhibitors also affect mouse TRPC4; shares compounds with TRPC6 inhibitor; 61% of 920 active; activity change, negative = inhibition, % at 10 µM; HEK293 TRPC4/mu-opioid, membrane potential fluorescence;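 active means rise or fall in signal beyond 3 SD of buffer-only wells in both replicate plates, either sign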;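 further: integrated kinetic ratio of fluorescence range over baseline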
HEK293 MPD ctr 2-1: second check of TRPC6 inhibitor effects in parental HEK293 cells. shares compounds with TRPC6 inhibitor. parental HEK293 membrane potential dye fluorescence; maximal acetylcholine challenge after compound addition. signal change vs control, % at 10 µM. 31% of 920 active;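 active means membrane potential signal moving either way by over 3 SD of the maximum-effect control, in both duplicate plates, meaning non-specific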
HEK293 MPD ctr-1: parental HEK293 nonspecific activity of TRPC6 inhibitors; 60% of 920 active; AID 2780; membrane potential signal change, % at 10 µM; shares compounds with TRPC6 inhibitor; parental HEK293 membrane potential dye fluorescence;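 active means membrane potential signal shifting up or down by more than 3 SD of buffer-only wells, on both duplicate plates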
HEK293 MPD ctr-2: checks TRPC6 modulator effects in parental HEK293 cells | shares compounds with TRPC6 inhibitor | AID 488924 | membrane potential dye fluorescence | 51% of 2,400 active | membrane potential signal change, % at 10 µM;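 active means membrane potential signal moves up or down beyond 5 SD from buffer-only wells, on both duplicate plates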
HEK293 MPD ctr 2-2: second counter-screen for TRPC6 modulators: effect in parental HEK293 cells. membrane potential dye fluorescence; after compound, maximal acetylcholine stimulation. shares compounds with TRPC6 inhibitor. inhibition, % at 10 µM. 14% of 2,400 active. AID 488926;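 active means membrane potential signal drops by more than 5 SD from the mean control signal, in both duplicate plates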;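 further: plate controls were acetylcholine ECmax control wells for no effect and buffer only wells for full effect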
TRPC4/MOR mod: mouse TRPC4 off-target activity of TRPC6 modulators | shares compounds with TRPC6 inhibitor | HEK293 TRPC4/mu-opioid, membrane potential fluorescence | percent change from control (negative = decrease, positive = increase), % at 10 µM | 69% of 2,400 active;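 active means membrane potential signal moved up or down beyond 5 SD of buffer control wells, in both duplicate plates, actives on both sides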;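 further: plate controls were assay buffer wells for no effect and DAMGO maximal-effect wells for full effect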
TRPC4/MOR inh 2: mouse TRPC4 off-target activity of TRPC6 modulators, second screen | shares compounds with TRPC6 inhibitor | HEK293 TRPC4/mu-opioid, membrane potential dye fluorescence; stimulated with maximal-effect DAMGO | inhibition, % at 10 µM | 55% of 2,400 active | AID 488928;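 active means drop in membrane potential signal beyond 5 SD of the control wells in both duplicate plates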;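 further: TRPC4 counter screen for TRPC6 hits run under conditions tuned for TRPC6 not TRPC4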
TRPC6 inh conf: mouse TRPC6 inhibitor confirmation; inhibition, % at 10 µM; 43% of 3,300 active; HEK293-TRPC6, membrane potential dye, ACh-evoked depolarization; AID 488960; shares compounds with TRPC6 inhibitor;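 active means fluorescence ratio falls more than 5 SD below the full-stimulation control mean, in both duplicate runs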;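 further: integrated fluorescence ratio of peak minus minimum over baseline after agonist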
TRPC6 act confirm: confirmation of mouse TRPC6 activators; shares compounds with TRPC6 inhibitor; HEK293-TRPC6 membrane potential dye fluorescence, FDSS; activation, % at 10 µM; 11% of 2,800 active; AID 488961;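 active means ratio signal rise beyond 5 SD above unstimulated control wells' mean, seen in both duplicate runs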;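 further: plate controls were buffer EC0 wells for no effect and acetylcholine ECmax response for full effect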
An asterisk follows results filed as active; i = inactive; . = no result shown; + = active, no number. Hits are enriched below; roughly 2.5% of the tested compounds scored in any of these assays.

SMILES	TRPC6 act	Platelet DG rel	TRPC4 block	TRPC4 agonist	TRPC6 inhibitor	TRPC4 PAM	HEK293 MPD ctr-2	HEK293 MPD ctr 2-2	TRPC4/MOR mod	TRPC4/MOR inh 2	TRPC6 inh conf	TRPC6 act confirm	others
COC(=O)c1[nH]c2ccc(Br)cc2c1NC(=O)C(C)N1CCN(C2CCCCC2)CC1 (stereo unspecified)	i	0	i	i	-7.6*	i	.	.	.	.	88%*	i	TRPC4 spec 2=42%*;TRPC4 spec=-18%*;HEK293 MPD ctr 2-1=29%*;HEK293 MPD ctr-1=-144%*
Cc1c(C)n(Cc2ccccc2)c2ccc(C(=O)OCCCN(C)C)cc12	i	9	i	i	-8.5*	i	.	.	.	.	75%*	i	TRPC4 spec 2=34%*;TRPC4 spec=i;HEK293 MPD ctr 2-1=i;HEK293 MPD ctr-1=i
CC1CC(C)CN(c2nc3c(c(=O)n(C)c(=O)n3C)n2CCSc2ncccn2)C1 (stereo unspecified)	i	1	i	i	i	i	.	.	.	.	.	.
CCN(CC)S(=O)(=O)c1cccc(C(=O)Nc2cccc(C)c2)c1	i	1	i	i	-5.1*	i	i	i	8.0%*	i	i	i
C=CCC1(N(C(C)=O)c2ccccc2C)CCCCC1	i	2	i	i	-9.4*	i	.	.	.	.	i	i	TRPC4 spec 2=i;TRPC4 spec=-0.4%*;HEK293 MPD ctr 2-1=i;HEK293 MPD ctr-1=0.5%*
O=c1cc(-c2ccc(Cl)c(Cl)c2)[nH][nH]1	i	-2	i	i	-5.1*	i	i	i	i	i	i	i
CCOC(=O)CNC(=S)N(Cc1ccco1)Cc1ccccc1Cl	i	8	i	i	-5.8*	i	i	i	12%*	i	i	i
C=C(C)CN(CC)c1nc(N)c2c(N)nc3c(c2c1C#N)CC(=O)N3C12CC3CC(CC(C3)C1)C2	i	8	i	i	i	i	.	.	.	.	.	.
Cc1ccc(S(=O)(=O)N2CCC(=O)N(CCOC(=O)Nc3ccccc3C)CC2)cc1	i	1	i	i	i	i	.	.	.	.	.	.
O=C(CSc1nc2ccccc2c(=O)n1Cc1ccccc1)Nc1ccc(Br)cc1C(=O)O	i	3	i	i	i	i	.	.	.	.	.	.
COc1cc(NC(=O)c2ccc(N3CC4CC(C3)c3cccc(=O)n3C4)c(NC(=O)c3ccncc3)c2)cc(OC)c1OC (stereo unspecified)	i	0	i	i	i	i	.	.	.	.	.	.
COc1ccccc1NC(=O)c1cnc(SCC(=O)NCCc2ccccc2)n(C)c1=O	i	.	i	i	i	i	.	.	.	.	.	.

Compound activity (PubChem)
